{
  "source": "ChEMBL document CHEMBL2417373",
  "about": "“Substituted tetrahydroisoquinolines as selective antagonists for the orexin 1 receptor” (J Med Chem, 2013)",
  "key": {"Rattus norvegicus [1]": {"test_system": "Rattus norvegicus", "test": "Antiaddictive activity in Sprague-Dawley rat assessed as reduction of cocaine-induced conditioned place preference at 20 mg/kg, ip administered 10 mins before cocaine challenge measured for 15 mins", "assay_type": "functional, organism-based", "design": "dose 20 mg/kg", "method_in_brief": "(§1)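 Unbiased two-compartment place conditioning in rats. Pretest 30 min with free access, first 15 min scored. Rats excluded if >75% or <25% of time in one side. Eight alternating conditioning days, 30 min confinement, vehicle on odd days and drug on even days. In the combination group, compound was given 10 min before cocaine 10 mg/kg. Injection volume 1 mL/kg. Preference score = drug-side time on test day minus pretest.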"}, "Rattus norvegicus [2]": {"test_system": "Rattus norvegicus", "test": "Induction of conditioned place preference in Sprague-Dawley rat at 20 mg/kg, ip measured for 15 mins", "assay_type": "organism-based", "design": "dose 20 mg/kg, route intraperitoneal", "details": "in vivo, 0.25 h", "method_in_brief": "as §1"}, "[3]": {"biological_target": "T1, Orexin/Hypocretin receptor type 1 (Homo sapiens) (UniProt O43613)", "T1 sequence (whole entry)": "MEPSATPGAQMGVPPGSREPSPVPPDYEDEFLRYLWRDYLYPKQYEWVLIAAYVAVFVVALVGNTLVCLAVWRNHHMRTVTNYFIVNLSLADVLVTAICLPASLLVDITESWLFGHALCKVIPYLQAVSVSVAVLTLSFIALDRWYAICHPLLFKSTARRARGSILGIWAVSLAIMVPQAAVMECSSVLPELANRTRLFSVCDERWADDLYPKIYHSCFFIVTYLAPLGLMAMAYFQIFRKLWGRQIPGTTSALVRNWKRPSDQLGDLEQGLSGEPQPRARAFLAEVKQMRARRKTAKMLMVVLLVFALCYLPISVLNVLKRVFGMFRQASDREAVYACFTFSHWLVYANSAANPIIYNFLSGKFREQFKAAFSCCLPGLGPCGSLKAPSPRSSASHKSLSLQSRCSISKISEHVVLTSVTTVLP", "test": "Antagonist activity at OX1 receptor (unknown origin) expressed in RD-HGA16 cells assessed as inhibition orexin A-induced calcium mobilization by fluorescence assay", "assay_type": "functional, cell-based"}, "[4]": {"biological_target": "T1, Orexin/Hypocretin receptor type 1 (Homo sapiens)", "test": "Agonist activity at OX1 receptor (unknown origin) expressed in RD-HGA16 cells assessed as calcium mobilization at 10 uM by fluorescence assay", "assay_type": "functional, cell-based"}, "Homo sapiens": {"organism": "Homo sapiens", "test": "Selectivity ratio of Ke for OX2 receptor (unknown origin) to Ke for OX1 receptor (unknown origin)"}, "[5]": {"biological_target": "T2, Orexin receptor type 2 (Homo sapiens) (UniProt O43614)", "T2 sequence (whole entry)": "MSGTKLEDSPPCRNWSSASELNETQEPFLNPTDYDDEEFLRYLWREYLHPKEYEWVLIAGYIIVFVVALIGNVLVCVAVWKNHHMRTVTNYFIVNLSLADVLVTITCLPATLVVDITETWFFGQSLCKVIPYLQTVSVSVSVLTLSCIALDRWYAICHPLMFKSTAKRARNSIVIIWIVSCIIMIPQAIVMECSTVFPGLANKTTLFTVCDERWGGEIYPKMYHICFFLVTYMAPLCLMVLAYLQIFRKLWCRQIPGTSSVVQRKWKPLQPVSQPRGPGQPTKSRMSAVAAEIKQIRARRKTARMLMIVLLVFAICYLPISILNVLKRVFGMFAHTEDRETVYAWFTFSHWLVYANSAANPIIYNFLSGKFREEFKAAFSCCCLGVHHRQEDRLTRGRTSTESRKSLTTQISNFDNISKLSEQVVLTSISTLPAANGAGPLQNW", "test": "Antagonist activity at OX2 receptor (unknown origin) expressed in RD-HGA16 cells assessed as inhibition orexin A-induced calcium mobilization by fluorescence assay", "assay_type": "functional, cell-based"}, "Orexin receptor type 2": {"biological_target": "T3, Orexin receptor type 2 (Homo sapiens, UniProt O43614)", "T3 sequence (O43614 whole entry)": "T2 sequence (whole entry)", "test": "Antagonist activity at OX2 receptor (unknown origin)"}},
  "note": "Activity calls are given as the source filed them. The rule behind the calls is not given here.",
  "data": [
    {"smiles": "COc1ccc(CC2c3cc(OCC(F)(F)F)c(OC)cc3CCN2CC(=O)NCc2cccnc2)cc1OC", "note": "(centres undefined)", "values": [
      {"measurement": "Activity", "setting": "Rattus norvegicus [1]", "result": "Active"},
      {"measurement": "Activity", "setting": "Rattus norvegicus [2]", "result": "Non-toxic"},
      {"measurement": "Ke(app)", "setting": "[3]", "result": 8.5, "unit": "nM"},
      {"measurement": "Activity", "setting": "[4]", "result": "inactive"}
    ]},
    {"smiles": "COc1ccc(CC2c3cc(OC)c(OC)cc3CCN2CC(=O)N[C@@H](C)c2ccccc2)cc1OC", "note": "(single isomer, unassigned; diastereomer 2)", "values": [
      {"measurement": "Ratio", "setting": "Homo sapiens", "result": "> 125"},
      {"measurement": "Ke(app)", "setting": "[5]", "result": "> 10", "unit": "µM"},
      {"measurement": "Ke(app)", "setting": "[3]", "result": 80, "unit": "nM"},
      {"measurement": "Activity", "setting": "[4]", "result": "inactive"}
    ]},
    {"smiles": "CNC(=O)[C@@H](c1ccccc1)N1CCc2cc(OC)c(OC)cc2[C@@H]1CCc1ccc(C(F)(F)F)cc1", "note": "[ALMOREXANT]", "values": [
      {"measurement": "IC50", "setting": "Orexin receptor type 2", "result": 8.1, "unit": "µM"}
    ]}
  ]
}
